Active and inactive are the calls of the source. No cut-off for these calls is given here.
System: Trypanosoma cruzi
Test: Antitrypanosomal activity against Trypanosoma cruzi Colombiana after 5 days by MTT assay
Conditions: 120 h, read-out: ID50

Question: With CC1CS(=O)(=O)CCN1/N=C/c1ccc([N+](=O)[O-])o1 (stereo unspecified) [NIFURTIMOX] as the molecule, how does the IC50 read?
Answer: Its IC50 is 3.4 µM.

System: Leishmania braziliensis
Test: Inhibition of Mitochondrial dehydrogenase in Leishmania braziliensis MHOM/BR/00/LTB300 at 20 uM after 30 to 240 mins by MTT dye reduction assay in relative to control
Conditions: not given

Question: With Cc1ccc2c(c1)=[N+]([O-])C1(CCCC1)[N+]=2[O-] as the molecule, how does the Activity read?
Answer: Its Activity is “Active”.

System: Trypanosoma cruzi
Test: Trypanocidal activity against Trypanosoma cruzi CL Brener amastigotes infected in Vero cells assessed as parasite infection at 5 uM after 72 hrs
Assay type: functional
Conditions: not given
Method in brief: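 Vero cells (4×10^7/L) on coverslips in modified Eagle's medium + 3% FBS, 37 °C; after 24 h infected with trypomastigotes (5×10^9/L) ± compound. Non-internalized parasites removed at 24 h, fresh medium ± compound, 72 h further incubation; May-Grünwald-Giemsa stain, 500 cells scored for % infected and amastigotes per cell; endocytic index = product of the two.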

Question: Which Activity does the source give for Cc1ccc2c(c1)=[N+]([O-])C1(CCCC1)[N+]=2[O-] here?
Answer: Its Activity is 14.7%.

System: Trypanosoma cruzi
Test: Antitrypanosomal activity against Trypanosoma cruzi CL Brener trypomastigotes infected in Vero cells assessed as parasite lysis at 10 uM after 3 hrs relative to untreated control
Assay type: functional
Conditions: not given
Method in brief: (§1)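 Cell-culture trypomastigotes released from infected Vero cells (37 °C, 5% CO2, 5–7 days), collected by centrifugation and allowed 4 h at 37 °C to swim off. Supernatant parasites exposed to 10.0–50.0 μM for 2–26 h; lysis counted in a Neubauer chamber relative to untreated parasites; three independent experiments.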

Question: Which Activity does the source give for Cc1ccc2c(c1)=[N+]([O-])C1(CCCC1)[N+]=2[O-] here?
Answer: The Activity was 39%.

System: Trypanosoma cruzi
Test: Antitrypanosomal activity against Trypanosoma cruzi Tulahuen 2 epimastigotes assessed as inhibition of parasite growth after 5 days
Assay type: functional
Conditions: Trypanosoma cruzi, Tulahuen 2, 120 h; read-out: ID50 (the source's name)
Method in brief: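 Stationary-phase (10-day) Tulahuen 2 epimastigotes inoculated at 1×10^6 cells/mL in BHI-Tryptose + 5% FBS, 28 °C, drug added from DMSO stock (final DMSO ≤0.4%; control 0.4% DMSO). Growth followed as A600; inhibition from day-5 vs day-0 absorbance relative to control. ID50 = concentration reducing absorbance ratio to 50%; three independent experiments.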

Question: For Cc1ccc2c(c1)=[N+]([O-])C1(CCCC1)[N+]=2[O-], which IC50 is on record?
Answer: Its IC50 is 7.9 µM.

Question: Which IC50 does the source give for CC1CS(=O)(=O)CCN1/N=C/c1ccc([N+](=O)[O-])o1 (stereo unspecified) [NIFURTIMOX] here?
Answer: The IC50 was 7.7 µM.

System: Trypanosoma cruzi
Test: Antitrypanosomal activity against Trypanosoma cruzi CL Brener epimastigotes assessed as parasitic cytotoxicity at 25 uM after 5 days by MTT assay
Assay type: functional
Conditions: not given
Method in brief: (§2)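 Single 25 μM dose for 5 days on exponential-phase epimastigotes in BHI-Tryptose + 5% FBS, 24-well plates; MTT 0.4 mg/mL, 3 h at 37 °C after PBS wash, formazan in DMSO, OD595. PCyt = [[…] (ODd − ODdm)/(ODc − ODcm)] × 100 with medium-only blanks, compound-in-medium blanks and growth controls; three independent experiments.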

Question: Which Activity does the source give for Cc1ccc2c(c1)=[N+]([O-])C1(CCCC1)[N+]=2[O-] here?
Answer: Its Activity is 56.5%.

Question: With CC1CS(=O)(=O)CCN1/N=C/c1ccc([N+](=O)[O-])o1 (stereo unspecified) [NIFURTIMOX] as the molecule, how does the Activity read?
Answer: The Activity was 90%.

System: J774
Test: Cytotoxicity against mouse J774 cells at 100 uM relative to 5-((hydroxyimino)methyl)-2,2-dimethyl-2H-benzo[d]imidazole 1,3-dioxide
Assay type: cell-based
Conditions: j774, 100 µM

Question: For Cc1ccc2c(c1)=[N+]([O-])C1(CCCC1)[N+]=2[O-], which Activity is on record?
Answer: The Activity was 1.22%.

System: Trypanosoma cruzi
Test: Antitrypanosomal activity against Trypanosoma cruzi CL Brener epimastigotes after 5 days by MTT assay
Assay type: functional
Conditions: 120 h, read-out: ID50
Method in brief: (§3)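 Epimastigotes (T. cruzi strains, BHI-Tryptose + 5% FBS, 28 °C) or L. braziliensis LTB300 promastigotes (axenic RPMI + 5% FBS, 28 °C) from exponential culture in 24-well plates; compounds from DMSO stock added for 5 days. Washed in PBS, 0.4 mg/mL MTT at 37 °C for 3 h, formazan dissolved in DMSO, OD595 read. Triplicate per concentration, six growth controls; 1.0–50.0 μM dose-response, ID50 = concentration reducing absorbance ratio to 50%; three independent experiments.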

Question: For CC1CS(=O)(=O)CCN1/N=C/c1ccc([N+](=O)[O-])o1 (stereo unspecified) [NIFURTIMOX], which IC50 is on record?
Answer: The IC50 was 4.9 µM.

System: Trypanosoma cruzi
Test: Antitrypanosomal activity against Trypanosoma cruzi CL Brener trypomastigotes infected in Vero cells assessed as parasite lysis at 10 uM after 22 hrs relative to untreated control
Assay type: functional
Conditions: not given
Method in brief: as §1

Question: For Cc1ccc2c(c1)=[N+]([O-])C1(CCCC1)[N+]=2[O-], which Activity is on record?
Answer: Its Activity is 25%.

System: Trypanosoma cruzi
Test: Antitrypanosomal activity against Trypanosoma cruzi Colombiana assessed as parasitic cytotoxicity at 25 uM after 5 days by MTT assay
Assay type: functional
Conditions: not given
Method in brief: as §2

Question: With Cc1ccc2c(c1)=[N+]([O-])C1(CCCC1)[N+]=2[O-] as the molecule, how does the Activity read?
Answer: Its Activity is 59.3%.

Question: Which Activity does the source give for CC1CS(=O)(=O)CCN1/N=C/c1ccc([N+](=O)[O-])o1 (stereo unspecified) [NIFURTIMOX] here?
Answer: Its Activity is 87%.

System: Trypanosoma cruzi
Test: Decrease of glucose uptake in Trypanosoma cruzi Y epimastigotes after 4 hrs relative to control
Assay type: functional, organism-based
Conditions: not given
Method in brief: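 Y-strain epimastigotes (80×10^6/mL) washed and resuspended in PBS with 1 mM glucose, exposed 4 h to 20 μM compound from DMSO. Parasite-free supernatant refluxed 1 h with Benedict's reagent; remaining glucose quantified at 700 nm against a calibration curve.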

Question: With Cc1ccc2c(c1)=[N+]([O-])C1(CCCC1)[N+]=2[O-] as the molecule, how does the Activity read?
Answer: The Activity was “Active”.

Question: For CC1CS(=O)(=O)CCN1/N=C/c1ccc([N+](=O)[O-])o1 (stereo unspecified) [NIFURTIMOX], which Activity is on record?
Answer: The Activity was “inactive”.

System: Trypanosoma cruzi
Test: Antitrypanosomal activity against Trypanosoma cruzi CL Brener trypomastigotes infected in Vero cells assessed as parasite lysis at 10 uM after 26 hrs relative to untreated control
Assay type: functional
Conditions: not given
Method in brief: as §1

Question: With Cc1ccc2c(c1)=[N+]([O-])C1(CCCC1)[N+]=2[O-] as the molecule, how does the Activity read?
Answer: Its Activity is 24%.

System: not listed separately
Test: Selective index, ratio of ID50 for mouse J774 cells to ID50 for Leishmania braziliensis LTB300
Conditions: not given

Question: With Cc1ccc2c(c1)=[N+]([O-])C1(CCCC1)[N+]=2[O-] as the molecule, how does the Ratio read?
Answer: Its Ratio is 7.1.

System: Trypanosoma cruzi
Test: Trypanocidal activity against Trypanosoma cruzi CL Brener amastigotes infected in Vero cells assessed as parasite infection at 2.5 uM after 72 hrs
Conditions: not given

Question: For Cc1ccc2c(c1)=[N+]([O-])C1(CCCC1)[N+]=2[O-], which Activity is on record?
Answer: Its Activity is 34.8%.

System: Trypanosoma cruzi
Test: Antitrypanosomal activity against Trypanosoma cruzi Y epimastigotes after 5 days by MTT assay
Assay type: functional
Conditions: 120 h, read-out: ID50
Method in brief: as §3

Question: For Cc1ccc2c(c1)=[N+]([O-])C1(CCCC1)[N+]=2[O-], which IC50 is on record?
Answer: The IC50 was 15.8 µM.

Question: For CC1CS(=O)(=O)CCN1/N=C/c1ccc([N+](=O)[O-])o1 (stereo unspecified) [NIFURTIMOX], which IC50 is on record?
Answer: Its IC50 is 9.7 µM.

System: not listed separately
Test: Selective index, ratio of ID50 for mouse J774 cells to ID50 for Trypanosoma cruzi Tulahuen 2
Conditions: not given

Question: With Cc1ccc2c(c1)=[N+]([O-])C1(CCCC1)[N+]=2[O-] as the molecule, how does the Ratio read?
Answer: Its Ratio is 8.

Question: With CC1CS(=O)(=O)CCN1/N=C/c1ccc([N+](=O)[O-])o1 (stereo unspecified) [NIFURTIMOX] as the molecule, how does the Ratio read?
Answer: The Ratio was 44.9.

System: Trypanosoma cruzi
Test: Antitrypanosomal activity against Trypanosoma cruzi CL Brener trypomastigotes infected in Vero cells assessed as parasite lysis at 50 uM after 19 hrs relative to untreated control
Assay type: functional
Conditions: not given
Method in brief: as §1

Question: For Cc1ccc2c(c1)=[N+]([O-])C1(CCCC1)[N+]=2[O-], which Activity is on record?
Answer: Its Activity is 52%.

System: Trypanosoma cruzi
Test: Reduction of end products excretion levels in Trypanosoma cruzi Y epimastigotes after 2 days by [1H]NMR method
Assay type: functional, organism-based
Conditions: not given
Method in brief: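 Y-strain epimastigotes treated 2 days with 5 μM compound; culture centrifuged 1500 g, 10 min, 4 °C, parasite-free supernatant stored at −20 °C. Supernatant plus DMF internal standard and D2O run by 1H NMR with water suppression; metabolite peaks confirmed by spiking and standards, compared to untreated and parasite-free medium.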

Question: Which Activity does the source give for Cc1ccc2c(c1)=[N+]([O-])C1(CCCC1)[N+]=2[O-] here?
Answer: Its Activity is “Active”.

System: Trypanosoma cruzi
Test: Antitrypanosomal activity against Trypanosoma cruzi CL Brener trypomastigotes infected in Vero cells assessed as parasite lysis at 10 uM after 2 hrs relative to untreated control
Assay type: functional
Conditions: not given
Method in brief: as §1

Question: For Cc1ccc2c(c1)=[N+]([O-])C1(CCCC1)[N+]=2[O-], which Activity is on record?
Answer: Its Activity is 1%.

System: Trypanosoma cruzi
Test: Antitrypanosomal activity against Trypanosoma cruzi CL Brener trypomastigotes infected in Vero cells assessed as parasite lysis at 25 uM after 19 hrs relative to untreated control
Assay type: functional
Conditions: not given
Method in brief: as §1

Question: Which Activity does the source give for Cc1ccc2c(c1)=[N+]([O-])C1(CCCC1)[N+]=2[O-] here?
Answer: Its Activity is 24%.

System: Trypanosoma cruzi
Test: Inhibition of Mitochondrial dehydrogenase in Trypanosoma cruzi Y epimastigotes at 20 uM after 30 to 240 mins by MTT dye reduction assay in relative to control
Conditions: not given
Method in brief: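 Y-strain epimastigotes, 10^6 per well in 500 µL, 20 μM compound, 28 °C for 30–240 min with time-matched untreated controls. MTT (50 µL of 5 mg/mL) added for 4 h more, stopped with acidic isopropanol, A570 read; activity expressed as % of untreated parasites.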

Question: With Cc1ccc2c(c1)=[N+]([O-])C1(CCCC1)[N+]=2[O-] as the molecule, how does the Activity read?
Answer: The Activity was “inactive”.

Question: For CC1CS(=O)(=O)CCN1/N=C/c1ccc([N+](=O)[O-])o1 (stereo unspecified) [NIFURTIMOX], which Activity is on record?
Answer: Its Activity is “inactive”.

System: not listed separately
Test: Cytotoxicity against mouse J774 cells
Assay type: cell-based
Conditions: read-out: ID50 (the source's name)

Question: Which CC50 does the source give for Cc1ccc2c(c1)=[N+]([O-])C1(CCCC1)[N+]=2[O-] here?
Answer: Its CC50 is 63 µM.

Question: Which CC50 does the source give for CC1CS(=O)(=O)CCN1/N=C/c1ccc([N+](=O)[O-])o1 (stereo unspecified) [NIFURTIMOX] here?
Answer: Its CC50 is 346 µM.

System: Leishmania braziliensis
Test: Antiparasitic activity against Leishmania braziliensis MHOM/BR/00/LTB300 after 5 days by MTT assay
Assay type: functional
Conditions: MHOM/BR/00/LTB300, 120 h, read-out: ID50
Method in brief: as §3

Question: Which IC50 does the source give for Cc1ccc2c(c1)=[N+]([O-])C1(CCCC1)[N+]=2[O-] here?
Answer: The IC50 was 8.9 µM.

— ChEMBL document CHEMBL1155286, “Second generation of 2H-benzimidazole 1,3-dioxide derivatives as anti-trypanosomatid agents: synthesis, biological evaluation, and mode of action studies” (Eur J Med Chem, 2009)
